In ChEMBL document CHEMBL1150332, “Total synthesis of phenanthroindolizidine alkaloids (+/-)-antofine, (+/-)-deoxypergularinine, and their dehydro congeners and evaluation of their cytotoxic activity” (Bioorg Med Chem, 2008):
Values after ≈ are worked out from the molar mass of the structure shown. Active and inactive are the calls of the source. No cut-off for these calls is given here.

Tests used:
Format in all cases: functional, cell-based
[1] = Cytotoxicity against human KB-VIN cells after 72 hrs by sulforhodamine B assay; conditions: KBVIN
Method in brief: (§1)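 SRB assay following NCI procedure; 72 h continuous exposure. Cells grown at 37 °C, 5% CO2, humidified, in RPMI-1640 with 25 mM HEPES, 2% (w/v) sodium bicarbonate, 10% (v/v) FBS, 100 µg/mL kanamycin. Compounds from DMSO stocks, final DMSO ≤1% (v/v). EC50 (µg/mL, 50% cell-number reduction) interpolated from dose-response; triplicate tests; doxorubicin positive control.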

MCF7 = test: Cytotoxicity against human MCF7 cells after 72 hrs by sulforhodamine B assay; conditions: for EC50: MCF7, 72 h; method in brief: as §1
A549 = test: Cytotoxicity against human A549 cells after 72 hrs by sulforhodamine B assay; conditions: for EC50: A549, 72 h; method in brief: as §1
KB = test: Cytotoxicity against human KB cells after 72 hrs by sulforhodamine B assay; method in brief: as §1

SMILES: COc1ccc2cc(/C=C/C(=O)O)c3cc(OC)c(OC)cc3c2c1
- EC50 [1]: 14.7 µg/mL (≈ 43.5 µM)
- Activity (MCF7): inactive
- Activity (A549): inactive
- Activity (KB): inactive

SMILES: COc1ccc2c(c1)c1cc(OC)c(OC)cc1c1cc[nH]c(=O)c21
- EC50 [1]: 7.39 µg/mL (≈ 22 µM)
- Activity (MCF7): inactive
- Activity (A549): inactive
- Activity (KB): inactive

SMILES: COc1ccc2cc(/C=C/C(=O)N=[N+]=[N-])c3cc(OC)c(OC)cc3c2c1
- EC50 [1]: 9.36 µg/mL (≈ 25.8 µM)
- EC50 (MCF7): 8.29 µg/mL (≈ 22.8 µM)
- Activity (A549): inactive
- EC50 (KB): 13.5 µg/mL (≈ 37.2 µM)

SMILES: COc1ccc2c3c(c4cc(OC)c(OC)cc4c2c1)C(=O)N1CCCC1C3 (stereo not given)
- EC50 [1]: 1.16 µg/mL (≈ 3.07 µM)
- EC50 (MCF7): 2.14 µg/mL (≈ 5.67 µM)
- EC50 (A549): 1.15 µg/mL (≈ 3.05 µM)
- EC50 (KB): 1.39 µg/mL (≈ 3.68 µM)

SMILES: COc1ccc2c3c(c4cc(OC)c(OC)cc4c2c1)CC1CCCN1C3 (racemic) [(+/-)-ANTOFINE]
- EC50 [1]: 0.00083 µg/mL (≈ 0.00228 µM)
- EC50 (MCF7): 0.0045 µg/mL (≈ 0.0124 µM)
- EC50 (A549): 0.00016 µg/mL (≈ 0.00044 µM)
- EC50 (KB): 0.00043 µg/mL (≈ 0.00118 µM)

SMILES: COc1ccc2c3c(c4cc(OC)c(OC)cc4c2c1)CN1CCCC1C3 (racemic) [(+/-)-DEOXYTYLOPHORININE]
- EC50 [1]: 0.016 µg/mL (≈ 0.044 µM)
- EC50 (MCF7): 0.043 µg/mL (≈ 0.118 µM)
- EC50 (A549): 0.011 µg/mL (≈ 0.0303 µM)
- EC50 (KB): 0.023 µg/mL (≈ 0.0633 µM)

SMILES: COc1ccc2c(c1)c1cc(OC)c(OC)cc1c1cc3[n+](cc21)CCC3.[Br-] [DEHYDROANTOFINE BROMIDE]
- EC50 [1]: 5.14 µg/mL
- EC50 (MCF7): 1.29 µg/mL
- EC50 (A549): 0.49 µg/mL
- EC50 (KB): 5.37 µg/mL

SMILES: COc1ccc2c(c1)c1cc(OC)c(OC)cc1c1cc3[n+](cc21)CCC3.[Cl-] [DEHYDROANTOFINE CHLORIDE]
- EC50 [1]: 0.33 µg/mL
- EC50 (MCF7): 1.72 µg/mL
- EC50 (A549): 0.73 µg/mL
- EC50 (KB): 0.93 µg/mL

SMILES: COc1ccc2c(c1)c1cc(OC)c(OC)cc1c1c[n+]3c(cc21)CCC3.[Br-] [DEOXYPERGULARININE BROMIDE]
- EC50 [1]: 8.26 µg/mL
- EC50 (MCF7): 1.18 µg/mL
- EC50 (A549): 0.32 µg/mL
- EC50 (KB): 0.29 µg/mL

SMILES: COc1ccc2c(c1)c1cc(OC)c(OC)cc1c1c[n+]3c(cc21)CCC3.[Cl-] [DEOXYPERGULARININE CHLORIDE]
- EC50 [1]: 5.66 µg/mL
- EC50 (MCF7): 1.49 µg/mL
- EC50 (A549): 1.06 µg/mL
- EC50 (KB): 0.95 µg/mL
